The text below walks through data of ChEMBL document CHEMBL1157427, “In vitro and in vivo anti-tumoral activities of imidazo[1,2-a]quinoxaline, imidazo[1,5-a]quinoxaline, and pyrazolo[1,5-a]quinoxaline derivatives” (Bioorg Med Chem, 2008).

Active and inactive are the calls of the source. The rule behind the calls is not given here.

For orientation: IC50 means the concentration that inhibits the measured activity by half. A high value points to a need for much substance. What is called LD50 is the dose at which mortality reaches 50%. A higher LD50 goes with a less toxic substance.

The subject of one data set is A-375. Description: Cytotoxicity against human A375 cells after 96 hrs by MTT assay. As to conditions: A-375, 96 h. In kind it is functional, cell-based. The method in brief: (§1)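 Cells were seeded at 5000/well in DMEM (M4Be) or RPMI-1640 (others) and attached overnight. They were then exposed for 96 h at 37 °C, 5% CO2 to 10^-4 to 10^-10 […] in 1% DMSO/medium. MTT was added for 4 h, formazan dissolved in isopropanol/1 M HCl, and OD read at 570 nm. Survival was taken as % of vehicle control and IC50 as 50% growth inhibition. ≥3 experiments in triplicate; mean ± SD.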
For orientation: Tetrazolium assays rely on reduction of a dye to a coloured formazan, in cell work by metabolically active cells.

A further data set relates to LS174T. As to the kind of experiment: Cytotoxicity against human LS174T cells after 96 hrs by MTT assay. In kind it is functional, cell-based. The method in brief: as §1
The nature of data set [1]: Cytotoxicity against human M4Be cells after 96 hrs by MTT assay. In kind it is functional, cell-based. In a few lines:
as §1

The nature of data set [2]: Cytotoxicity against human RPMI7591 cells after 96 hrs by MTT assay. Type of data set: functional, cell-based.
Another data set has as its system Raji. As to the kind of experiment: Cytotoxicity against human Raji cells after 96 hrs by MTT assay. Type of data set: functional, cell-based. In a few lines: as §1
A further data set relates to MCF7. As to the kind of experiment: Cytotoxicity against human MCF7 cells after 96 hrs by MTT assay. As to conditions: MCF7, 96 h. In kind it is functional, cell-based. In a few lines:
as §1

The next data set has as its system M4Be. As to the kind of experiment: Antitumor activity against human M4Be cells xenografted Swiss nude mouse assessed as reduction in tumor volume at 20 mg/kg, ip administered twice a week for 3 weeks measured from day 18 to day 55. Type of data set: functional, organism-based. On the set-up: dose 20 mg/kg. In a few lines:
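Female Swiss nude mice (7 weeks old) were given 3×10^6 M4Be cells s.c. in the flank. At ~0.7 cm3 they were randomized, 6 per group, and received 20 mg/kg twice weekly (Mon/Thu) for 3 weeks in intralipid/DMSO (50:50), with the cycle repeated after 15 days. Controls received vehicle. Calipers twice weekly, V = 0.5ab². Repeated-measures ANOVA with contrast test, significance 0.02. Mean ± SEM.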
Background: In xenograft studies the graft and the host belong to different species.

Data set [3] is described as follows: Toxicity in ip dosed Swiss mouse. Type of data set: organism-based. As to conditions: in vivo. In a few lines: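 Single intraperitoneal doses of 30 to 300 mg/kg given to healthy Swiss mice. Compound dissolved in intralipid/DMSO (50:50, v/v) because of poor water solubility. Read-out is the 50% lethal dose (LD50).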

In the data set with A-375, `CC(C)Cc1cc2c(N(C)C)nc3ccccc3n2n1` yielded an IC50 of 101 µM. As for `CNc1nc2ccccc2n2nc(CC(C)C)cc12`, 78.6 µM corresponded to half-maximal inhibition in the data set on A-375 (IC50). This IC50 and that of the molecule before are within 1.5-fold of each other. Still for that read-out and setting: with `CC(C)Cc1cnc2c(N(C)C)nc3ccccc3n12` the figure was 66.3 µM. In turn, `CCc1c2c(nc3ccc(OC(=O)N4CCC(N5CCCCC5)CC4)cc13)-c1cc3c(c(=O)n1C2)COC(=O)[C@]3(O)CC` [IRINOTECAN] yielded an IC50 in the data set on LS174T of 1.16 µM.

In the data set on A-375, `Cc1cccc(Cl)c1Nc1nc2ccccc2n2c(CCc3ccccc3)cnc12` displayed an IC50 of 329 µM. The same measure, in the same setting: with `CNc1nc2ccccc2n2c(-c3ccccc3)ncc12` the figure was over 400 µM. Consider `CC(C)Cn1cnc2c(N)nc3ccccc3c21` [IMIQUIMOD], for which the half-maximal inhibitory concentration (IC50) in data set [1] was 33.5 µM; in data set [2], 53.7 µM; in the data set with LS174T, 34.4 µM. `Cc1cccc(Cl)c1Nc1nc2ccccc2n2c(CC(C)C)cnc12` showed an IC50 in the data set on A-375 of over 400 µM.

In the data set with Raji, `CN(Cc1cnc2nc(N)nc(N)c2n1)c1ccc(C(=O)N[C@@H](CCC(=O)O)C(=O)O)cc1` [METHOTREXATE] had an IC50 of 0.04 µM. In other words, the double-digit nanomolar range. Turning to `CNc1nc2ccccc2n2c(CCc3ccccc3)cnc12`, the IC50 turned out to be 2.58 µM in data set [1]; 4.23 µM in data set [2]; 1.08 µM in the data set on MCF7; 4.12 µM with LS174T; 6.23 µM in the data set on Raji. Further, the outcome with M4Be was Active. Moreover, the LD50 in data set [3] was over 300 mg/kg. For `CNc1nc2ccccc2n2c(C)ncc12`, the IC50 in the data set with A-375 was found to be 100 µM. Same read-out and setting: with `COc1nc2ccccc2n2c(CCc3ccccc3)cnc12` the figure was 47.8 µM; with `CNc1nc2ccccc2n2cncc12`, 85.3 µM; with `Clc1nc2ccccc2n2c(CCc3ccccc3)cnc12`, 24 µM. In the data set on A-375, `CNc1nc2ccccc2n2c(CC(C)C)cnc12` yielded an IC50 of 31.6 µM. Same read-out and setting: then `CN(C)c1nc2ccccc2n2c(CCc3ccccc3)cnc12`, with 80.1 µM; and `Nc1nc2ccccc2n2c(CCc3ccccc3)cnc12`, with 2.35 µM. On the same count and under the same terms, with `CN(C)c1nc2ccccc2n2cncc12` the figure was 121 µM.
